Assay results from ChEMBL document CHEMBL1799960, “Diadenosine 5',5''-(boranated)polyphosphonate analogues as selective nucleotide pyrophosphatase/phosphodiesterase inhibitors” (J Med Chem, 2010).
Active and inactive are the calls of the source. The calls are words filed in the database; no cut-off is given here.

Experiments:
Assay type in all cases: cell-based
Conditions in all cases: COS-7
[1] = biological target: T1, Ectonucleoside triphosphate diphosphohydrolase 3 (Homo sapiens) (UniProt O75355); experiment: Inhibition of human NTPDase3 expressed in COS7 cells assessed as amount of inorganic phosphate released using ATP as the substrate at 100 uM after 15 mins by malachite green reagent method
T1 sequence (whole entry): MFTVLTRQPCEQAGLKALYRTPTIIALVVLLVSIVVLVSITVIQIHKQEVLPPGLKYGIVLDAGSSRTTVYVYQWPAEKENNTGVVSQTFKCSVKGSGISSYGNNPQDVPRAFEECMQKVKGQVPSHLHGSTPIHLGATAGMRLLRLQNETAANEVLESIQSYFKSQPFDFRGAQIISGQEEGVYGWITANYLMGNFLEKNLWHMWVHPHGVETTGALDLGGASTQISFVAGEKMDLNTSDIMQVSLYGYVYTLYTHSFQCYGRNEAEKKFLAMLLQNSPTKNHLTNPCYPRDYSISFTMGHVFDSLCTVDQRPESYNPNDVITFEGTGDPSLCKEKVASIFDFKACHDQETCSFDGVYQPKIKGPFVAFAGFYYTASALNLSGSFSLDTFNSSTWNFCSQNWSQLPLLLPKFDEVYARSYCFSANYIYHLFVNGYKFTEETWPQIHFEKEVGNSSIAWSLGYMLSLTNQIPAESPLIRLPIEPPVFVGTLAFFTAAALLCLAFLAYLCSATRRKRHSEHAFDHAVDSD
Outline: (§1)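 Protein extracts of transfected COS-7 cells (ecto-5'-nucleotidase: 100 μM AMP substrate; NTPDases: 100 μM ATP) were preincubated 3 min at 37 °C in Tris-Ringer pH 7.3 with inhibitor at 100 μM final. After 15 min, malachite green stop; Pi read at 630 nm. Activity given as % of substrate-only control. Mean ± SD of three experiments in triplicate.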

[2] = biological target: T2, Ectonucleoside triphosphate diphosphohydrolase 2 (Homo sapiens) (UniProt Q9Y5L3); experiment: Inhibition of human NTPDase2 expressed in COS7 cells assessed as amount of inorganic phosphate released using ATP as the substrate at 100 uM after 15 mins by malachite green reagent method; outline: as §1
T2 sequence (whole entry): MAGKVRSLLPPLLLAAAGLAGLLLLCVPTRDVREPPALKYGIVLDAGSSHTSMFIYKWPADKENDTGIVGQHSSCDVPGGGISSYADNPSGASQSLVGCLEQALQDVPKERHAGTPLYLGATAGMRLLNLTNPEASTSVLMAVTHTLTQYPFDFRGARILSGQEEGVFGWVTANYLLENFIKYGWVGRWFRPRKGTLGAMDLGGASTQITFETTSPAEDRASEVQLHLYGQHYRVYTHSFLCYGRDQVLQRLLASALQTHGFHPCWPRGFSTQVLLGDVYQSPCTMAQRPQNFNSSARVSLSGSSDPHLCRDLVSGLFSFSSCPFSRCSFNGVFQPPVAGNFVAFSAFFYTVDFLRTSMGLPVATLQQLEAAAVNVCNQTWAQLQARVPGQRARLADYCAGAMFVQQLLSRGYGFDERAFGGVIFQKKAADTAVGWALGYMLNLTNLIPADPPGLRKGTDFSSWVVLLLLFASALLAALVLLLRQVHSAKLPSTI

[3] = biological target: T3, Ectonucleoside triphosphate diphosphohydrolase 1 (Homo sapiens) (UniProt P49961); experiment: Inhibition of human NTPDase1 expressed in COS7 cells assessed as amount of inorganic phosphate released using ATP as the substrate at 100 uM after 15 mins by malachite green reagent method; outline: as §1
T3 sequence (whole entry): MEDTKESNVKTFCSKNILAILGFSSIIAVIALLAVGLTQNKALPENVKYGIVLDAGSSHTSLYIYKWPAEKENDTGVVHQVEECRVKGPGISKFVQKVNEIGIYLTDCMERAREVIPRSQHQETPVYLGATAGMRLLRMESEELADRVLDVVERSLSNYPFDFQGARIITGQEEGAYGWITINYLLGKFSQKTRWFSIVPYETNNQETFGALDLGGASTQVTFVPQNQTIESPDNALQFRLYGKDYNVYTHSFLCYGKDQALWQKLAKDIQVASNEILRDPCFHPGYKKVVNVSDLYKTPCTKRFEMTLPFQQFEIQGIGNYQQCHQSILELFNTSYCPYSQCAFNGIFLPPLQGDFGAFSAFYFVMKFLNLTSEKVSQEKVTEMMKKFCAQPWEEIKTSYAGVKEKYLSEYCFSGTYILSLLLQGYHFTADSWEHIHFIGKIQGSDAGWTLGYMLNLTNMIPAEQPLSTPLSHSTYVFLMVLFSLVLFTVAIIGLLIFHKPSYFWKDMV

[4] = biological target: T4, Ectonucleotide pyrophosphatase/phosphodiesterase family member 3 (Homo sapiens) (UniProt O14638); experiment: Inhibition of human NPP3 expressed in COS7 cells assessed as production of p-nitrophenol using Ap5A as the substrate at 100 uM after 30 mins […]
T4 sequence (whole entry): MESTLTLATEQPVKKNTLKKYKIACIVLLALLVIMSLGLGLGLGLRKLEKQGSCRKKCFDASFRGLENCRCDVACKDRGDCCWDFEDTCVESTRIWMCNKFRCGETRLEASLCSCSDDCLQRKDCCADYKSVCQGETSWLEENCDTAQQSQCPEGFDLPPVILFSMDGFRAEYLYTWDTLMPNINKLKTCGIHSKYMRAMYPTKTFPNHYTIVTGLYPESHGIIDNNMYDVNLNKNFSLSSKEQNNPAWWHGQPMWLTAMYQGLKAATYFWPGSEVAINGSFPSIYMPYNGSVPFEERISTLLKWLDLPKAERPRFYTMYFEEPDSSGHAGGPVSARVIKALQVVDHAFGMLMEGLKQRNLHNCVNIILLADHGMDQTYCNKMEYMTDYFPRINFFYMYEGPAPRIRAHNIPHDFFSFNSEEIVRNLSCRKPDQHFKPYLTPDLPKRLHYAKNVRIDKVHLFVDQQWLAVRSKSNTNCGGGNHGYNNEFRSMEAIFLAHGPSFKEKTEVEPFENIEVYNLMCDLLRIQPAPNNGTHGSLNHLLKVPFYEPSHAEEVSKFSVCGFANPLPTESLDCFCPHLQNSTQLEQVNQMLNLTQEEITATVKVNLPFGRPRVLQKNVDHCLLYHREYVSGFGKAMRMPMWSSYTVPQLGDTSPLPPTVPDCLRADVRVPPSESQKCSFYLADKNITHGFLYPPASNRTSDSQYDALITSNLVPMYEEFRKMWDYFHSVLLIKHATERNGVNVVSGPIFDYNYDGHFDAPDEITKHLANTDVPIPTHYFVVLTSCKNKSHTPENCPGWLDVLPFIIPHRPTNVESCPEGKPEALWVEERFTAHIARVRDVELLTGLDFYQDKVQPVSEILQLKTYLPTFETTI

| SMILES | inhibition [1] | inhibition [2] | inhibition [3] | inhibition [4] |
| --- | --- | --- | --- | --- |
| BP(=O)(OP(=O)(O)CP(=O)(O)OC[C@H]1O[C@@H](n2cnc3c(N)ncnc32)C[C@@H]1O)OP(=O)(O)CP(=O)(O)OC[C@H]1O[C@@H](n2cnc3c(N)ncnc32)C[C@@H]1O | 10% | 10% | inactive | 10% |
| Nc1ncnc2c1ncn2[C@@H]1O[C@H](COP(=O)(O)CP(=O)(O)OP(=O)(O)CP(=O)(O)OC[C@H]2O[C@@H](n3cnc4c(N)ncnc43)[C@H](O)[C@@H]2O)[C@@H](O)[C@H]1O | 10% | 10% | inactive | 10% |
| BP(=O)(OP(=O)(O)CP(=O)(O)OC[C@H]1O[C@@H](n2cnc3c(N)ncnc32)[C@H](O)[C@@H]1O)OP(=O)(O)CP(=O)(O)OC[C@H]1O[C@@H](n2cnc3c(N)ncnc32)[C@H](O)[C@@H]1O | 10% | 10% | inactive | 10% |
| Nc1ncnc2c1ncn2[C@H]1C[C@H](O)[C@@H](COP(=O)(O)CP(=O)(O)OP(=O)(O)CP(=O)(O)OC[C@H]2O[C@@H](n3cnc4c(N)ncnc43)C[C@@H]2O)O1 | 10% | 10% | inactive | 10% |
